Screens from PubChem BioAssay.
S1P4 ag = agonists of human S1P4 receptor; O95977; S1P4-expressing cell line, agonist reporter assay; activation, % at 4.98 µM; 220,000 compounds, 0.35% hits; in the data active means activation above about 11%;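 further: 0% = DMSO vehicle and 100% = reference agonist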
S1P4 antag = blocks the human S1P4 receptor; S1P4-expressing cells, antagonist mode, reporter read-out; 220,000 compounds, 0.26% hits; inhibition, % at 4.98 µM; in the data active means inhibition above about 29%;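 further: 0% = wells stimulated with agonist and 100% = vehicle wells without agonist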
Calb biofilm kill = mixtures killing C. albicans biofilm; C. albicans biofilm persisters + clotrimazole, fluorescence viability; primary screen in compound mixtures of four per well; inhibition, % at 7.6 µM; 120,000 compounds, 0.02% hits;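 active means inhibition above 30.3% in the primary screen of four-compound pools, then above 30% when the compound was retested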;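 further: compounds exposed to preformed 24 h biofilms for 48 h; 0% = untreated biofilm control and 100% = clotrimazole plus chlorhexidine kill blank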
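Assay system: C. albicans biofilms / Medium: RPMI/MOPS medium, pH 7.0 / Schedule: biofilm formation 24 h, compound exposure 48 h, 37 °C / Measured by: Alamar Blue fluorescence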
S1P3 antagonist = blocks the human S1P3 receptor | AID 485 | inhibition, % at 4.98 µM | CHO S1P3 NFAT-BLA reporter, FRET fluorescence, antagonist mode | 170,000 compounds, 0.27% hits | Q99500;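 active means inhibition above the plate cutoff, the mean inhibition of test wells on that plate plus 3 SD, cut at about 28% in these data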;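 further: cells challenged with S1P at its EC80 of 0.8 µM; blue over green emission ratio from cleaved BLA substrate after 4 h stimulation; 0% = S1P-stimulated wells and 100% = unstimulated DMSO-only wells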
Pf gamet viab = P. falciparum stage V gametocyte viability inhibition; P. falciparum stage V gametocytes, ATP luminescence, 24 h; inhibition, % at 10.9 µM; 150,000 compounds, 0.065% hits;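 active means inhibition above the mean plus 3 SD of compounds within the control limits, set per campaign, cut at about 38% in these data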;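 further: 0% = DMSO wells and 100% = medium only without gametocytes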
S1P4 agonist cf = confirmation of human S1P4 receptor agonists; shares compounds with S1P4 ag; S1P4 agonist cell-based reporter assay; activation, % at 4.98 µM; 740 compounds, 7% hits; in the data active means activation above about 12%;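 further: 0% = vehicle and 100% = full reference agonist response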
S1P1 ag = activates human S1P1, counter-screen for S1P4 agonists. 740 compounds, 4% hits. S1P1 agonist cell-based assay, activation. activation, % at 4.98 µM. shares compounds with S1P4 ag; in the data active means activation above about 21%;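 further: 0% = vehicle wells and 100% = reference agonist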
Target sequence (P21453 whole entry, looked up): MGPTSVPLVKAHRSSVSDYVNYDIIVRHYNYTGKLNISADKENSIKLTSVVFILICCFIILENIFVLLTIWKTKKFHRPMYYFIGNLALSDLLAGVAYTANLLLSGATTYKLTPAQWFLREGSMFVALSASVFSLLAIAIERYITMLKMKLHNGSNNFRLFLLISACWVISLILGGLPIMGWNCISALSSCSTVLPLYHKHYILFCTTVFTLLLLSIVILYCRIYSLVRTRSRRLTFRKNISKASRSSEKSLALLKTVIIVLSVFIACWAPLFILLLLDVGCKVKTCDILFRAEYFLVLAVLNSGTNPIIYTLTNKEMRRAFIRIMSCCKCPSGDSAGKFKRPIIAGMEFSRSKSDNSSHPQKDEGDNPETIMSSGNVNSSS
* = called active by the depositor; x = not tested or not shown. The list is not random: actives were taken first. Their share in the collection is about 0.77%.

SMILES	S1P4 ag	S1P4 antag	Calb biofilm kill	S1P3 antagonist	Pf gamet viab	S1P4 agonist cf	S1P1 ag
COC(=O)c1ccc(-n2nnnc2SCC(=O)Nc2ccccc2F)cc1	x	x	x	x	0.9	x	x
Clc1ccc(C2CC(c3cccs3)n3ncnc3N2)c(Cl)c1 (stereo not given)	27.2*	5.2	18.9	11.0	x	-1.7	-4.6
N#Cc1ccc(CSc2nnc(-c3cccnc3)o2)cc1	64.5*	-15.3	11.9	-15.5	-3.7	-2.9	-4.8
CC(C)(C)C1CCc2sc(C(=O)NNC(=O)CCl)cc2C1 (stereo not given)	0.6	9.7	16.1	-10.8	11.3	x	x
CCCNC(=O)C1CC(c2ccccc2C(F)(F)F)=NO1 (stereo not given)	x	x	x	x	-19.4	x	x
FC(F)(F)c1cnc(Oc2ccc(-c3nnco3)cc2)c(Cl)c1	-0.2	-17.3	x	-21.5	x	x	x
COc1ccc(O)c(C2=Nc3ccccc3N=C(c3ccco3)C2)c1	69.4*	-12.4	x	x	x	-2.6	3.4
O=c1c2ccccc2nc2n1C(CBr)CN2 (stereo not given)	1.4	-34.0	20.3	1.5	-35.4	x	x
CCCC(=O)Nc1ccc(-c2nc3cc(C)c(C)cc3o2)cc1	13.1*	4.8	x	18.8	x	0.3	-3.9
COc1ccc2c([N+](=O)[O-])c(Cl)[nH]c2c1	2.5	-22.1	11.7	-0.6	-1.9	x	x
Cc1ccc(NC(=O)CN(C)C(=O)CCCN2C(=O)c3ccccc3C2=O)cc1	38.3*	-6.3	x	-9.7	x	-2.0	-9.3
COc1cc(CC(=O)Nc2cccc(SC)c2)cc(OC)c1OC	44.6*	-11.3	10.8	0.0	9.6	-1.2	-2.6
Cn1cccc1C(=O)NC(=O)COC(=O)CNC(=O)CNC(=O)c1ccc(Cl)cc1Cl	22.0*	-3.5	-7.3	-24.2	4.8	-2.3	7.6
CC[n+]1ccccc1/C=C/c1ccc(N(C)C)cc1	1.3	-17.3	4.8	7.7	-25.8	x	x
COc1ccccc1Sc1nc(-c2ccccn2)ncc1OC	1.7	-10.6	16.1	9.4	5.3	x	x
Cc1ccc(/C(O)=C2\C(=O)C(=O)N(C)C2c2cccc([N+](=O)[O-])c2)cc1 (stereo not given)	x	x	x	x	-2.4	x	x
COc1cc(Br)cc(C=Nc2cccc(C(F)(F)F)c2)c1O	13.5*	-15.3	12.3	-5.8	-9.6	0.0	1.9
Cc1cc(N(CCO)CCO)ccc1N=Nc1cc(F)ccc1F	11.2*	4.0	1.7	-17.1	x	-1.7	-4.8
Cc1ccc(C(=O)NCCc2nnc3ccc(SCC(=O)Nc4c(C)cc(C)cc4C)nn23)cc1	13.4*	-13.1	12.1	9.0	-16.8	-1.2	-3.3
COCCSc1ccccc1C(=O)N1CCN(Cc2ccccc2)CC1	13.2*	-9.8	9.2	-9.4	1.7	-1.9	-7.0
C=CCn1c(=N)c(C#N)cc2c(=O)n3ccccc3nc21	-0.5	-25.2	15.2	x	x	x	x
CC(OC(=O)c1ccc2c(=O)n3c(nc2c1)CCC3)C(N)=O (stereo not given)	-4.0	-5.2	14.5	2.5	16.2	x	x
CCCN(CCC)S(=O)(=O)c1ccc(C(=O)Nc2nc3c(s2)CCc2ccccc2-3)cc1	28.9*	-13.6	8.0	6.0	x	-1.4	-7.3
O=C(Nc1ccc(Br)cc1)c1csc(-c2ccncc2)n1	19.1*	10.1	9.4	-8.3	-1.6	-1.9	-3.1
Cc1ccc(NC(=O)Cn2cc3c(n2)CCC(C)C3)cc1 (stereo not given)	27.1*	2.8	x	-23.1	x	-2.5	-6.7
SMILES	S1P4 ag	S1P4 antag	Calb biofilm kill	S1P3 antagonist	Pf gamet viab	S1P4 agonist cf	S1P1 ag
Cc1ccc(NC(=O)C(OC(=O)c2ccc(NC(N)=O)cc2)c2ccccc2)cc1Cl (stereo not given)	3.6	-16.6	10.4	-5.2	18.7	x	x
O=C(c1ccccc1)N1CCC(c2nc3c(nnn3Cc3ccccc3Cl)c(=O)[nH]2)CC1	54.8*	-6.7	x	x	26.3	-2.0	-1.7
Cc1cc(C)n2c(=O)c3ccc(Cl)cc3nc2c1C#N	0.2	-2.7	10.2	-15.3	-26.1	x	x
Cc1ccc(NC(=O)C2CCCN2C(=O)Oc2ccccc2)cc1 (stereo not given)	13.7*	-9.7	x	-8.1	-6.4	-1.6	-13.0
C=CCNC(=O)c1ccc2c(c1)S(=O)(=O)c1ccccc1C2=O	x	x	x	x	14.1	x	x
CC(=O)NN1C(=O)c2ccc(Oc3ccc([N+](=O)[O-])cc3)cc2C1=O	0.0	-1.5	x	x	x	x	x
O=C(CSCc1ccc(Cl)cc1)Nc1ccc(S(=O)(=O)N2CCCCCC2)cc1	14.6*	-10.7	11.5	-12.3	-6.9	-2.6	-5.1
COc1cc2c(cc1CN1CCN(C(=O)c3cc(OC)c(OC)c(OC)c3)CC1)OCO2	x	x	x	x	5.7	x	x
Cc1ccc2[nH]c(=O)c(CN(C)C(=O)c3cccs3)cc2c1	21.6*	-10.7	19.3	-23.4	x	-2.8	-6.8
NS(=O)(=O)c1ccc(CCNC(=O)CCCC2=NS(=O)(=O)c3ccccc3N2)cc1	17.3*	-4.6	x	-34.5	x	-1.4	-1.8
CC(NC(=O)c1ccncc1)c1ccccc1 (stereo not given)	x	x	x	x	10.1	x	x
COc1ccc(S(=O)(=O)N2CCOC2CNC(=O)C(=O)NCc2ccco2)cc1OC (stereo not given)	0.4	-6.6	11.3	8.0	3.5	x	x
COc1ccc(-c2c(C#N)c(N)nc3c2CCc2ccccc2-3)cc1OC	13.6*	-13.2	x	x	5.3	18.5*	10.4
COCCn1c(SCC(=O)Nc2ccc(OC)c(S(N)(=O)=O)c2)nc2ccccc2c1=O	x	x	x	x	6.5	x	x
Cc1ccc(S(=O)(=O)N2CC3CCCC2C3)cc1 (stereo not given)	-1.6	5.0	16.1	6.6	-34.2	x	x
COc1cccc(C2C3=C(CCCC3=O)NC3=C2C(=O)c2ccccc23)c1 (stereo not given)	12.9*	-12.1	-5.4	-0.8	x	-1.7	-5.2
Cc1nn(Cc2ccc(Cl)c(Cl)c2)c(C)c1NC(=O)c1cc(-c2ccc3c(c2)OCO3)on1	21.9*	11.1	x	41.1	x	-2.5	-2.0
O=C(OCc1cnc(Cl)s1)c1ccccc1Cl	1.3	0.9	x	x	16.5	x	x
CCC(C)Sc1nnc(NC(=O)c2ccco2)s1 (stereo not given)	x	x	x	x	9.7	x	x
CCOC(=O)CSc1ccc(-c2nc3ccccc3[nH]2)cn1	19.1*	-3.3	x	x	x	-0.8	-4.6
Cc1ccc(C(=O)NCCN2C3=NC[C@H](C(C)C)N3C[C@H]2Cc2ccc(O)cc2)cc1Br	0.3	1.9	18.9	-6.0	x	x	x
COc1ccc(NC(=O)CSc2nc(C)cs2)c(OC)c1	73.9*	5.4	7.2	-5.7	0.1	-2.8	1.4
CCOC(=O)CSc1ccc(-c2nc3cc(C)c(C)cc3[nH]2)cn1	-1.6	-18.8	x	x	x	x	x
CC(=O)NN1C(=O)c2ccc(Oc3ccc4c(c3)C(=O)N(NC(C)=O)C4=O)cc2C1=O	22.7*	-10.9	16.5	-9.5	x	-2.0	0.5
Cc1ccc(-c2csc(/C(C#N)=C(\O)CCl)n2)cc1	19.5*	-22.7	19.2	2.7	-2.0	-2.6	-4.7
